Results: ChEMBL document CHEMBL3526013, “Cannabinoid type 1 receptor antagonists modulate transport activity of multidrug resistance-associated proteins MRP1, MRP2, MRP3, and MRP4” (Drug Metab Dispos, 2011)
Each block holds one compound with its values, some of them ahead of it.

Tests used:
[1] = target: T1, ATP-binding cassette sub-family C member 2 (Homo sapiens, UniProt Q92887); assay: Induction of MRP2-mediated E2-17betaG transport in human MRP2 expressing HEK293 cells at 7 uM during 5 mins; assay type: ADME, cell-based; details: hek293, 5 min
T1 sequence (Q92887 whole entry): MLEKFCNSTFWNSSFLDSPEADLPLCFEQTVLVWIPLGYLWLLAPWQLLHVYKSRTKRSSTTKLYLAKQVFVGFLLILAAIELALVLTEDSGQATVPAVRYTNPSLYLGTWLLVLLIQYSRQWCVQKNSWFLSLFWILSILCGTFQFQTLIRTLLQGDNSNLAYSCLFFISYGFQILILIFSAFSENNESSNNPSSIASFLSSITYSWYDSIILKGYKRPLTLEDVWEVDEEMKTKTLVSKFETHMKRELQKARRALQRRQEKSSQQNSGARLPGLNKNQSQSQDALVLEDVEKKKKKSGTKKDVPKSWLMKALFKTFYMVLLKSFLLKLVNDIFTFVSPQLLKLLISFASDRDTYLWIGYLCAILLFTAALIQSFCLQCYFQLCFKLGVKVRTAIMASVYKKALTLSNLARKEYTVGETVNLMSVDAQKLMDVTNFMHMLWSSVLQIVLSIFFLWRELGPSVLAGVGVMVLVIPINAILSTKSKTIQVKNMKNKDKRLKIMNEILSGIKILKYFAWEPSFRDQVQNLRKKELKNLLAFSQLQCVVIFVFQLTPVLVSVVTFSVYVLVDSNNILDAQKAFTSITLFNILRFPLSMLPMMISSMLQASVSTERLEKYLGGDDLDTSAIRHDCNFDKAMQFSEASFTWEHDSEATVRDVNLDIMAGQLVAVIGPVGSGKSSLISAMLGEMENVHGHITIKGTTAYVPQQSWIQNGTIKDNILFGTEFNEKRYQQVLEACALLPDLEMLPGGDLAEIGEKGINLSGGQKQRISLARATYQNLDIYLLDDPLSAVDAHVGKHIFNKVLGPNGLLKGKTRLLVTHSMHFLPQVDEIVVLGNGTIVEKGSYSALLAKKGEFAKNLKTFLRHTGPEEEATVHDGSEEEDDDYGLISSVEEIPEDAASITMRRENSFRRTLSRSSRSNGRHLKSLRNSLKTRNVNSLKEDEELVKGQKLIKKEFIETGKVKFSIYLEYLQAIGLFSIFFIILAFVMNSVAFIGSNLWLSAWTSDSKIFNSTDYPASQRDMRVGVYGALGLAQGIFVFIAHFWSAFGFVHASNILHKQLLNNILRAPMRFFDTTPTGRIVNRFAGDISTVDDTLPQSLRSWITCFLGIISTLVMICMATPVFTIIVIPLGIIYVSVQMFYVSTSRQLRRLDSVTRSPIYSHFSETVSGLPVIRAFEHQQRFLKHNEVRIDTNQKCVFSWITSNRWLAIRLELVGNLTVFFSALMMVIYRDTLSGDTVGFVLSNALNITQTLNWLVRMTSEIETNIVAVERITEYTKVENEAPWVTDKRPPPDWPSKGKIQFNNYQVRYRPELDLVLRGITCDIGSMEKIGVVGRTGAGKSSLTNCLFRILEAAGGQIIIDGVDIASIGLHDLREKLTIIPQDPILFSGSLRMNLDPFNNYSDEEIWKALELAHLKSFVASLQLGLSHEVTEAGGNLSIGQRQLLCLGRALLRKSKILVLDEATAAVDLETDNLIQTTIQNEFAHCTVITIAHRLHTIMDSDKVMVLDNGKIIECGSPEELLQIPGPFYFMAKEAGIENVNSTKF
Summary of the method: (§1)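 Inside-out membrane vesicles from HEK293 cells transduced with MRP baculovirus (5 mM butyrate at 24 h, harvested day 3). Reaction: 7.5 µg vesicles in TS buffer pH 7.4 with 4 mM ATP, 10 mM MgCl2 and [3H]E2-17βG, 37°C for 5 min. E2-17βG was 0.16 µM (MRP1), 20 µM (MRP2) or 0.12 µM (MRP4). Uptake was read by rapid filtration and scintillation counting. ATP-dependent uptake was taken as ATP minus AMP values, with drug-free uptake set at 100%. Nominal 10 or 100 µM antagonist; actual concentration measured by LC-MS/MS. Three independent experiments.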

[2] = target: T2, ATP-binding cassette sub-family C member 4 (Homo sapiens, UniProt O15439); assay: Inhibition of MRP4-mediated E2-17betaG transport in human MRP4 expressing HEK293 cells at 7 uM during 5 mins; assay type: ADME, cell-based; details: hek293, 5 min; summary of the method: as §1
T2 sequence (O15439 whole entry): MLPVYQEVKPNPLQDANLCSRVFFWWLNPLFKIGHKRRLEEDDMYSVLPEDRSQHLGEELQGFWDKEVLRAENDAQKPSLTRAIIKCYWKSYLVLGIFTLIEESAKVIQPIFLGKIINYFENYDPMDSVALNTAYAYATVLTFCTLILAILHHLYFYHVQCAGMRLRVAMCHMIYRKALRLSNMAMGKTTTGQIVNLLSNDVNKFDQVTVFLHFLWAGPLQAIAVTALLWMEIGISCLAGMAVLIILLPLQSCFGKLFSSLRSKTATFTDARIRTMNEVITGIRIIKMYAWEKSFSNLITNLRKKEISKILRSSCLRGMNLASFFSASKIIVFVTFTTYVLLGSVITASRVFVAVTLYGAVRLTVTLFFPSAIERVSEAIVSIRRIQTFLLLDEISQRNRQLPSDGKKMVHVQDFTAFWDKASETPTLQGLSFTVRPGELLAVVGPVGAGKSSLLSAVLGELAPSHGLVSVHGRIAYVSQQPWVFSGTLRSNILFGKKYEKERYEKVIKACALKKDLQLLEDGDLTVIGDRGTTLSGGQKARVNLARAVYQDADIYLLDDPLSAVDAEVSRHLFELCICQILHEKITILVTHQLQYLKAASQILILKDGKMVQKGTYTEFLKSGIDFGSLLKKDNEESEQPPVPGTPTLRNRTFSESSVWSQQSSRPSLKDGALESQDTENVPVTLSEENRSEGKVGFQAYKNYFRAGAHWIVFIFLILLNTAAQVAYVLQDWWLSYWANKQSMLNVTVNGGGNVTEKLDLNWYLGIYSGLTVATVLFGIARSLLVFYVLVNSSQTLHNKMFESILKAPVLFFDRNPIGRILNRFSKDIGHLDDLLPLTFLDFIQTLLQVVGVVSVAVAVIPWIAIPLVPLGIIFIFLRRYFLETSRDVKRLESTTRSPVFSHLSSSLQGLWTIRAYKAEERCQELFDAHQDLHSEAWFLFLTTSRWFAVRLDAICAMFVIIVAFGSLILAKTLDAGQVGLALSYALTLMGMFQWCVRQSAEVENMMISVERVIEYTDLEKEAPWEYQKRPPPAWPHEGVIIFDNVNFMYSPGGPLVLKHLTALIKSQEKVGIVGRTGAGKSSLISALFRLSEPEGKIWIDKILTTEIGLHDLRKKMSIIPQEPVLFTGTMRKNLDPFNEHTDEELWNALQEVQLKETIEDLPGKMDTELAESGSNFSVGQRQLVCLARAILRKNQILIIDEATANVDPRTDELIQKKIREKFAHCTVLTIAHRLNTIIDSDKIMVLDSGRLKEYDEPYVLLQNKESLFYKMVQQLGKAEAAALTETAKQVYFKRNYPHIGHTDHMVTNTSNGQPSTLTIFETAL

[3] = Retention time of the compound by LC-MS/MS method; assay type: physicochemical
Summary of the method: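 Reaction mix without radiolabel, AMP condition, with 7.5 μg eYFP vesicles. Supernatant after 16,000–20,000g spin diluted in 50% acetonitrile/0.1% TFA. Gradient of 0.1% TFA water/acetonitrile, 50→90% B over 5 min. Electrospray triple quadrupole. Duplicates, at least three experiments.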

[4] = target: T3, Multidrug resistance-associated protein 1 (Homo sapiens, UniProt P33527); assay: Inhibition of MRP1-mediated E2-17betaG transport in human MRP1 expressing HEK293 cells at 7 uM during 5 mins; assay type: ADME, cell-based; details: hek293, 5 min; summary of the method: as §1
T3 sequence (P33527 whole entry): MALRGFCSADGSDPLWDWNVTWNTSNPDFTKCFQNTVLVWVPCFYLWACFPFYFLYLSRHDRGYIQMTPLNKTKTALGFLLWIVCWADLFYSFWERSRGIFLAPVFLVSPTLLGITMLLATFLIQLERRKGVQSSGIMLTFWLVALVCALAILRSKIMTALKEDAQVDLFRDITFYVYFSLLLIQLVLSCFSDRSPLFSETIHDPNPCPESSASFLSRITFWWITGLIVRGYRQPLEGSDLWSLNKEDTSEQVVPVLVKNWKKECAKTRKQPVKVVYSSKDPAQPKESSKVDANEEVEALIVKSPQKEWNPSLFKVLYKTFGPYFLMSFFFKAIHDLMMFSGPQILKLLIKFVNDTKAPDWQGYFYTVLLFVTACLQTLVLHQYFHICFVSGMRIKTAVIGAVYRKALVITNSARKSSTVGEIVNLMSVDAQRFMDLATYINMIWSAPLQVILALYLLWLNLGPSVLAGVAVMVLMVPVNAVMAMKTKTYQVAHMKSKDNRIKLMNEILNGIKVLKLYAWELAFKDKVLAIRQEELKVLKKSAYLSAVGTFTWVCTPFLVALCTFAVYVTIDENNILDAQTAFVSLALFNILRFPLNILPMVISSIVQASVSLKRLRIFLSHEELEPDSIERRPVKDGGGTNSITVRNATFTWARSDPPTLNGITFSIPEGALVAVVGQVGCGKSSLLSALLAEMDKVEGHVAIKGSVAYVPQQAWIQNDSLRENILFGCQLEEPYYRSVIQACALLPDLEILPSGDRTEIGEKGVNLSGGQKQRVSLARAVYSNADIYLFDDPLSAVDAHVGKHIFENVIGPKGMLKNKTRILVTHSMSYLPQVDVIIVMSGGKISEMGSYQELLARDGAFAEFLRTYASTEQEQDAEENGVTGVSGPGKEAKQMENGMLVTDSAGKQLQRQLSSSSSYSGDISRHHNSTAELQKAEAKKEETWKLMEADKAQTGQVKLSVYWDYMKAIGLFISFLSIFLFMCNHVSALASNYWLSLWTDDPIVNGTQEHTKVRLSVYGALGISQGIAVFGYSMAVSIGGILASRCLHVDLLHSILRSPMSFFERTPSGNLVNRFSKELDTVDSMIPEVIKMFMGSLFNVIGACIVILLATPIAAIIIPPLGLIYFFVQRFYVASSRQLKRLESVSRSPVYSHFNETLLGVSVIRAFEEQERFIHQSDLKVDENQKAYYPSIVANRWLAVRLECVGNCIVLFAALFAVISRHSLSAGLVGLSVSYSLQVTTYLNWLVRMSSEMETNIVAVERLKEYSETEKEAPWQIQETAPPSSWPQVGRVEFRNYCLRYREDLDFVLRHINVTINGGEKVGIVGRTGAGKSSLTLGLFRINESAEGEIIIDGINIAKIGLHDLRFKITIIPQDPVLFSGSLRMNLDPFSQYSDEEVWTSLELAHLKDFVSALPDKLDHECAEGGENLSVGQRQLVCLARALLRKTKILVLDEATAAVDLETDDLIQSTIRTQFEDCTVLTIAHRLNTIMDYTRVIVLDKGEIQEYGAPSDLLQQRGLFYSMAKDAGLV

[5] = target: T2, ATP-binding cassette sub-family C member 4; assay: Inhibition of MRP4-mediated E2-17betaG transport in human MRP4 expressing HEK293 cells at 33 uM during 5 mins; assay type: ADME, cell-based; details: hek293, 5 min; summary of the method: as §1
[6] = tested on: Rattus norvegicus; assay: Attenuation of CP55940-induced hypotension in iv dosed rat; assay type: functional
Summary of the method: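 Male normotensive anaesthetized Wistar rats; antagonist given i.v. at several doses (n=2 per dose) 10 min before CP55,940 0.1 mg/kg i.v. Hypotension develops within 1 min; lowest blood pressure taken as the hypotensive effect. ED50 is the dose inhibiting the CP55,940 hypotensive effect by 50%, calculated from the linear part of the percentage dose-response curve.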

[7] = target: T3, Multidrug resistance-associated protein 1; assay: Inhibition of MRP1-mediated E2-17betaG transport in human MRP1 expressing HEK293 cells at 33 uM during 5 min; assay type: ADME, cell-based; details: hek293, 5 min; summary of the method: as §1
[8] = target: T1, ATP-binding cassette sub-family C member 2; assay: Induction of MRP2-mediated E2-17betaG transport in human MRP2 expressing HEK293 cells at 33 uM during 5 mins; assay type: ADME, cell-based; details: hek293, 5 min; summary of the method: as §1
[9] = target: T1, ATP-binding cassette sub-family C member 2; assay: Induction of MRP2-mediated E2-17betaG transport in human MRP2 expressing HEK293 cells at 1 to 3 uM during 5 mins; assay type: ADME, cell-based; details: hek293, 5 min
Summary of the method: (§2)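 Inside-out membrane vesicles from HEK293 cells transduced with MRP2 baculovirus (sodium butyrate 5 mM added at 24 h, harvested day 3). 7.5 μg vesicles in TS buffer (pH 7.4) with 4 mM ATP, 10 mM MgCl2, 20 μM [3H]E2-17βG, 5 min at 37°C. Rapid filtration and scintillation counting; AMP values subtracted. Nominal 10 and 100 μM antagonist, actual levels measured by LC-MS/MS. Untreated set at 100%. Three independent experiments.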

[10] = target: T2, ATP-binding cassette sub-family C member 4; assay: Inhibition of MRP4-mediated E2-17betaG transport in human MRP4 expressing HEK293 cells at 1 to 3 uM during 5 mins; assay type: ADME, cell-based; details: hek293, 5 min
Summary of the method: (§3)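 MRP4-expressing HEK293 inside-out vesicles (baculovirus transduction). 7.5 μg protein with 4 mM ATP, 10 mM MgCl2 in TS buffer and 0.12 μM [3H]E2-17βG, 5 min at 37°C. Filter-bound radioactivity counted; AMP control subtracted for ATP-dependent uptake. Nominal 10/100 μM antagonist, actual concentrations by LC-MS/MS. Percent of untreated, three independent experiments.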

[11] = target: T1, ATP-binding cassette sub-family C member 2; assay: Induction of MRP2-mediated E2-17betaG transport in human MRP2 expressing HEK293 cells at 0.7 to 1.3 uM during 5 mins; assay type: ADME, cell-based; details: hek293, 5 min; summary of the method: as §2
[12] = target: T3, Multidrug resistance-associated protein 1; assay: Inhibition of MRP1-mediated E2-17betaG transport in human MRP1 expressing HEK293 cells at 1 to 3 uM during 5 mins; assay type: ADME, cell-based; details: hek293, 5 min
Summary of the method: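 Inside-out membrane vesicles from MRP1-baculovirus-transduced HEK293 cells. 7.5 μg vesicles in TS buffer, 4 mM ATP, 10 mM MgCl2, 0.16 μM [3H]E2-17βG, 5 min at 37°C. Stopped on ice, then rapid filtration and scintillation counting. ATP minus AMP uptake taken as net. Nominal 10 or 100 μM antagonist, actual levels by LC-MS/MS. Expressed as % of untreated. Three independent experiments.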

[13] = target: T1, ATP-binding cassette sub-family C member 2; assay: Induction of MRP2-mediated E2-17betaG transport in human MRP2 expressing HEK293 cells at 4 uM during 5 mins; assay type: ADME, cell-based; details: hek293, 5 min; summary of the method: as §2
[14] = target: ATP-binding cassette sub-family C member 3 (Homo sapiens, UniProt O15438); assay: Inhibition of MRP3-mediated E2-17betaG transport in human MRP3 expressing HEK293 cells in presence of 15 uM E2-17betaG; assay type: ADME, cell-based
ATP-binding cassette sub-family C member 3, sequence (O15438 whole entry): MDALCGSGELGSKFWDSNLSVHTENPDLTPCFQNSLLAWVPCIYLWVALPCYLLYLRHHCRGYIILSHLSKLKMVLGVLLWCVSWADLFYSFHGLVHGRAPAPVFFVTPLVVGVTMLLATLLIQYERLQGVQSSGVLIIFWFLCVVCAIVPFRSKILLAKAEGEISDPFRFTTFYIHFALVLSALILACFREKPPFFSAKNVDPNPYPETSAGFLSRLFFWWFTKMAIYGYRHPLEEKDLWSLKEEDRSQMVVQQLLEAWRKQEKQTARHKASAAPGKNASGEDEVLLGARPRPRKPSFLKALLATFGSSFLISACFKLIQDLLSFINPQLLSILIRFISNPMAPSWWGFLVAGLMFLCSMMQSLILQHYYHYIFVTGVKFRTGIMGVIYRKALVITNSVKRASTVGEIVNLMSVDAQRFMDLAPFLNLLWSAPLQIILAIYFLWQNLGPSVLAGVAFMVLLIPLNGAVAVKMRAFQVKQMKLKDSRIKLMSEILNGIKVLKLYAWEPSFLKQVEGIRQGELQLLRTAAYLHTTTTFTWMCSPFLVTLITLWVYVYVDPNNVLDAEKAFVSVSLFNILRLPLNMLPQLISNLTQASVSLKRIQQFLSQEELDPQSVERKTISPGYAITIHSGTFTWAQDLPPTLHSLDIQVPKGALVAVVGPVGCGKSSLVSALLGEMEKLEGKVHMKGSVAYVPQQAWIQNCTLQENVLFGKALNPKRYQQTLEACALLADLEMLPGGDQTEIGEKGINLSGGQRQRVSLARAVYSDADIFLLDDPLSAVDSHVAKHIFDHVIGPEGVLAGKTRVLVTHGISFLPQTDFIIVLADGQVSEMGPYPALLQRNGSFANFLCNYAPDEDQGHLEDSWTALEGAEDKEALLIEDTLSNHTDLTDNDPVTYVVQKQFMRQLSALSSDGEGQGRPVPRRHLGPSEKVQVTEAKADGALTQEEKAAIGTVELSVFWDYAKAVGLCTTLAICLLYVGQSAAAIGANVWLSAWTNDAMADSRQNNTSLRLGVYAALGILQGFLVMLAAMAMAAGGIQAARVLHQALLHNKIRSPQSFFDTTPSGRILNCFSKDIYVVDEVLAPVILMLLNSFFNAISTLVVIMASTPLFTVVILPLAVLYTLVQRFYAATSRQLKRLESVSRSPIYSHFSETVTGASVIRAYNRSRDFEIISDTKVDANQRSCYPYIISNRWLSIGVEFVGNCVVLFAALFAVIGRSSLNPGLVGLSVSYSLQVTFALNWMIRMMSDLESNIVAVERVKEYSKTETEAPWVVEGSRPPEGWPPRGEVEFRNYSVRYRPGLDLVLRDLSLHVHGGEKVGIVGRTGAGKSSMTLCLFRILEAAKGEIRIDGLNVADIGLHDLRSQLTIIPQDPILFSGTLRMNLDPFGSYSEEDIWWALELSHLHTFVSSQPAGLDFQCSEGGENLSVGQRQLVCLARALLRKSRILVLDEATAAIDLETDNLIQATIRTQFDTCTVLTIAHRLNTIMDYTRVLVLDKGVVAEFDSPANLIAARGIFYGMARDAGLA
Summary of the method: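 Vesicles from MRP3-transduced HEK293 cells. 7.5 μg in TS buffer with 4 mM ATP and 10 mM MgCl2, substrate [3H]E2-17βG at 15 μM, with antagonists at high concentrations. Incubated at 37°C, filtered and counted. ATP-dependent uptake calculated by AMP subtraction.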

[15] = target: T4, MRP4 (ABCC4) (Homo sapiens, UniProt O15439); assay: Inhibition of MRP4-mediated E2-17betaG transport in human MRP4 expressing HEK293 cells at 4 uM during 5 mins; assay type: ADME, cell-based; details: probe E2-17betaG; summary of the method: as §3
T4 sequence (O15439 whole entry): T2 sequence (O15439 whole entry)

[16] = target: T2, ATP-binding cassette sub-family C member 4; assay: Inhibition of MRP4-mediated E2-17betaG transport in human MRP4 expressing HEK293 cells in presence of 0.1 to 1 uM E2-17betaG
[17] = target: T2, ATP-binding cassette sub-family C member 4; assay: Noncompetitive inhibition of MRP4-mediated E2-17betaG transport in human MRP4 expressing HEK293 cells by Dixon plot; assay type: ADME, cell-based
[18] = Cmax in male human subjects; assay type: ADME, organism-based; details: in vivo

Compound: C/N=C(\NS(=O)(=O)N(C)C(C)C)N1CC(c2ccccc2)C(c2ccc(Cl)cc2)=N1 (stereo not given)
Activity [1]: 543%
inhibition (INH) [2]: Active
Retention_time [3]: 4.2 min
inhibition (INH) [4]: Active

Compound: C/N=C(\NS(=O)(=O)N(C)C)N1CC(c2ccccc2)C(c2ccc(Cl)cc2)=N1 (stereo not given)
inhibition (INH) [5]: Active
ED50 [6]: > 0.3 mg/kg
inhibition (INH) [7]: Active
Retention_time [3]: 3.2 min
Activity [8]: 543%

Activity [9]: 349%
inhibition (INH) [10]: Not Active
Activity [11]: 256%
inhibition (INH) [12]: Not Active
Retention_time [3]: 4 min
Compound: C/N=C(\NS(=O)(=O)N1CCSCC1)N1CC(c2ccccc2)C(c2ccc(Cl)cc2)=N1 (stereo not given)

Activity [9]: Not Active
inhibition (INH) [10]: Not Active
inhibition (INH) [12]: Not Active
Retention_time [3]: 2.6 min
Compound: CN=C(NS(=O)(=O)N1CCS(=O)(=O)CC1)N1CC(c2ccccc2)C(c2ccc(Cl)cc2)=N1 (stereo not given)

Activity [13]: 513%
inhibition (INH) [14]: Active
inhibition at 5 min, 4 µM [15]: -58%
inhibition (INH) [16]: Active
Retention_time [3]: 3.2 min
Ki [17]: 4 µM
Cmax [18]: 400 nM
Compound: Cc1c(C(=O)NN2CCCCC2)nn(-c2ccc(Cl)cc2Cl)c1-c1ccc(Cl)cc1 [RIMONABANT]
